PREPL inhibitor: human PREPL enzyme inhibition. Q4J6C6. recombinant PREPL, fluorescence polarization activity-based probe. inhibition, % at 5.96 µM. 320,000 compounds, 0.68% hits. AID 2751; in the data active = inhibition above about 43%;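 note: 0% = enzyme with DMSO and 100% = wells lacking enzyme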
MEKK2 mut-MEK5: signal of MEK5 binding to mutant human MEKK2 PB1 domain; bead flow cytometry, Alexa488-MEK5 binding to MEKK2 mutant; percent response, % at 10 µM; 290,000 compounds, 0.35% hits; AID 1530; in the data active = percent response above about 24%, passing the limit was not always enough
UBC13 inh: inhibitors of human UBC13 polyubiquitin chain formation; inhibition, % at 20 µM; 330,000 compounds, 0.47% hits; P61088; TR-FRET; in the data active = inhibition above about 45%, passing the limit was not always enough; inconclusive = no clear call, values can overlap the other calls
MEKK3 PB1 HTS: raises or lowers MEK5 binding to the human MEKK3 PB1 domain. Q99759. bead-based flow cytometry, Alexa488-MEK5 binding to MEKK3; actives lie on both sides; 0 = blocked by unlabeled MEK5, 100 = vehicle. binding response (% of control), % at 10 µM. 290,000 compounds, 1.4% hits. AID 1529;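 active = binding response more than 3 SD above or below the average of its plate-row segment, actives on both sides; inconclusive = wells at one plate position flagged as instrument error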;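 note: Alexa488 bead fluorescence after subtracting the streptavidin-only scavenger bead signal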
Target sequence (Q99759 whole entry, looked up, the tested form may be a part): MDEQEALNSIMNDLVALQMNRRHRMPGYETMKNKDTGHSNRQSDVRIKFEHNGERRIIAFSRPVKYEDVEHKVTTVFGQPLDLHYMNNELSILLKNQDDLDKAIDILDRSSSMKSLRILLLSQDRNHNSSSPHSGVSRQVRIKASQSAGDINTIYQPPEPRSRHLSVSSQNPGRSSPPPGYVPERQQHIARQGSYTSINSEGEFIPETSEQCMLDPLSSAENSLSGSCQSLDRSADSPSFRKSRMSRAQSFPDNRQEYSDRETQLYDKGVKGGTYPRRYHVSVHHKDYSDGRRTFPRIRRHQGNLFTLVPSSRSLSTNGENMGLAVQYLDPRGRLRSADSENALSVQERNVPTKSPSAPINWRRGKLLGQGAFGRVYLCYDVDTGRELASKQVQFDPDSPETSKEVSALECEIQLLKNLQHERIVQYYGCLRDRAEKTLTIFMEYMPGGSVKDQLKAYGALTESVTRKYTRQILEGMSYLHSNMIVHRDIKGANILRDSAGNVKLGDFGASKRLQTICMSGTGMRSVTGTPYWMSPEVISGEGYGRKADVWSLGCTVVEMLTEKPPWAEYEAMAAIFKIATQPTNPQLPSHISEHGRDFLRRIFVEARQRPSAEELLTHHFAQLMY
MEKK2 WT-MEK5: raises or lowers MEK5 binding to wildtype human MEKK2 PB1 domain | AID 1531 | binding response (% of control), % at 10 µM | bead flow cytometry, Alexa488-MEK5 binding to MEKK2 WT; actives lie on both sides | 290,000 compounds, 1.1% hits | Q9Y2U5; in the data active = binding response below about 67% or above about 130%; inconclusive = no clear call, values can overlap the other calls; inactive = in between
Apaf1 inhib: human Apaf-1 inhibition. 330,000 compounds, 0.71% hits. reconstituted apoptosome caspase-3 activity, DEVD-Rh110 fluorescence. AID 489030. inhibition, % at 20 µM; active = inhibition of at least 40% at 20 µM;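 note: plate controls were DMSO wells for no effect and DEVD-CHO caspase inhibitor wells for full effect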
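detection = Rh110 fluorescence intensity | test system = biochemical Apaf-1 apoptosome reconstitution | also added = cytochrome c and DEVD-Rh110 substrate | schedule = 30 min plus 50 min, RT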
MEKK2wt confirm: raises or lowers MEK5 binding to wildtype human MEKK2, retest | binding response (% of control), % at 10 µM | AID 1892 | bead flow cytometry, Alexa488-MEK5 binding to MEKK2 WT; actives lie on both sides | shares compounds with MEKK3 PB1 HTS | 5,900 compounds, 2.4% hits; in the data active = binding response below about 16% or above about 210%; inactive = in between
MEKK2mut confirm: signal of MEK5 binding to mutant human MEKK2, retest; percent response, % at 10 µM; shares compounds with MEKK3 PB1 HTS; 5,900 compounds, 2% hits; bead flow cytometry, Alexa488-MEK5 binding to MEKK2 mutant; in the data active = percent response mostly above about 71%, no sharp cut-off; inactive = mostly below about 38%;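 note: higher means compound restores mutant binding toward wildtype level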
MEKK3 confirm: confirmation of inhibitors of MEK5 binding to human MEKK3; shares compounds with MEKK3 PB1 HTS; bead flow cytometry, Alexa488-MEK5 binding to MEKK3; hits give low values; binding response (% of control), % at 10 µM; 5,900 compounds, 1.8% hits; AID 1894;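 active = binding response below 72% of control, or above a set upper limit, though filed actives all read lower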;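 note: 100% = DMSO only wells and 0% = binding blocked by excess unlabeled MEK5; lower values mean stronger disruption of MEK5 binding to MEKK3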
* = called active by the depositor; u = inconclusive; x = not tested or not shown; [ ] = another dose, or the depositor's remark. In the library only some 3.1% were active in any assay of this set; here they are far more common.

SMILES	PREPL inhibitor	MEKK2 mut-MEK5	UBC13 inh	MEKK3 PB1 HTS	MEKK2 WT-MEK5	Apaf1 inhib	MEKK2wt confirm	MEKK2mut confirm	MEKK3 confirm
Fc1ccc(NCc2nnc(SCc3nnc(-c4ccccc4)o3)n2CC2CCCO2)cc1 (centres undefined)	-3	6	11	124*	123	2	91	-5	95
CC1=NN(c2ccccc2)C(=O)/C1=C\c1cc(C)n(C)c1C	1	5	-25	103	105	10	x	x	x
CCOc1ccccc1N(C)C(=O)Cn1ncc2c([nH]c3ccc(C)cc32)c1=O	-1	1	-4	101	103	18	x	x	x
CCN(CC(=O)Nc1ccc(OC)cc1)C(=O)c1ccccc1Sc1ccccc1C#N	1	x	21	x	x	32	x	x	x
O=C(CC(Nc1ccccc1Cl)C(=O)O)c1ccccc1 (centres undefined)	5	1	-16	130*	113	1	99	2	103
CCc1ccc(NC(=O)C(C)n2nc(C)c([N+](=O)[O-])c2C)cc1 (centres undefined)	-9	-2	-11	68*[inhibitor]	75	-6	92	-7	91
Cc1ccc(NS(=O)(=O)c2ccc3c(c2)NC(=O)CCS3)c(Br)c1	0	-1	1	96	99	-3	x	x	x
O=C(Cn1c2c(c(=O)n3ncnc13)CCC2)N/N=C/c1ccc(Cl)cc1	15	-19	-2	48*[inhibitor]	54	2	97	-2	97
COC(=O)Nc1nn(Cc2ccccc2F)cc1Br	14	-10	-11	74*[inhibitor]	82	-7	104	8	104
CCc1cccc(NC(=O)C2CCCN(S(=O)(=O)c3cccnc3)C2)c1 (centres undefined)	5	3	-17	97	100	-6	x	x	x
CCCN(Cc1cc2cc(C)ccc2[nH]c1=O)C(=O)c1cccc([N+](=O)[O-])c1	3	24	1	130*	127	4	102	-11	94
CCCCNC(=S)N(C)/N=C/c1ccc(OCC(=O)Nc2ccc(OC)cc2)c(OC)c1	10	-1	-6	142*	107	24	108	2	101
COc1ccc(Br)cc1C(=O)N/N=C/c1ccc2c(c1)n(C)c(=O)n2C	9	-2	35	95	95	-2	x	x	x
COc1ccc(NC(=O)C2CCCN2C(=O)NC2CCCCC2)c(OC)c1 (centres undefined)	0	5	4	98	102	-1	x	x	x
Cc1ccc(S(=O)(=O)N(CC(=O)N=Nc2c(O)[nH]c3ccccc23)c2cccc(C)c2)cc1	-14	0	35	150*	102	14	95	-6	102
CN(C)CCC(=O)N1c2ccccc2Sc2ccc(C(F)(F)F)cc21	-10	3	3	97	102	2	x	x	x
C=COCCn1c(-c2nonc2N)nc2ccccc21	6	9	-1	122*	119	9	98	7	102
Cc1[nH]n(-c2ccccc2)c(=O)c1/C=N/NC(=O)COc1ccccc1[N+](=O)[O-]	20	1	-21	158*	109	17	106	2	105
COc1ccc(CCNC(=O)CSc2nn(-c3ccccc3)c(=S)s2)cc1OC	7	0	-12	148*	105	14	107	-3	106
O=C(CCC(=O)Nc1ccc(Br)cc1)N/N=C/c1ccccc1F	-10	6	8	101	100	6	x	x	x
O=C(C[n+]1ccc(-c2nnc3n2CCC3)cc1)c1ccc(Cl)cc1	39	1	-3	99	127	10	x	x	x
CCN1CCN(c2ccc(NC(=O)c3cc(OC)c(OC)c(OC)c3)cc2)CC1	-8	21	10	112	117	-11	x	x	x
COc1ccc(/C=C/c2cc(C(F)(F)F)on2)cc1	-1	-23	3	50*[inhibitor]	57	-6	112	7	105
CCCCNC(=S)N(CCN(CC)CC)Cc1cc2cc3c(cc2[nH]c1=O)OCO3	17	24*	8	105	120	11	106	1	102
CCN(Cc1ccccc1)C(=O)CCS(=O)(=O)c1ccc2c(c1)n(C)c(=O)c(=O)n2C	12	0	2	94	95	1	x	x	x
SMILES	PREPL inhibitor	MEKK2 mut-MEK5	UBC13 inh	MEKK3 PB1 HTS	MEKK2 WT-MEK5	Apaf1 inhib	MEKK2wt confirm	MEKK2mut confirm	MEKK3 confirm
O=C(O)CSc1ncnc2sc3c(c12)CCCC3	17	-6	2	93	90	-9	x	x	x
Cc1cccc2cc(CN(CCN3CCOCC3)C(=O)Nc3ccccc3F)c(=O)[nH]c12	11	1	3	132*	112	5	104	-4	101
CCCCn1c(N)c(N(CCC(C)C)C(=O)C2=NN(c3cc(C)ccc3C)C(=O)CC2)c(=O)[nH]c1=O	25	x	-7	x	x	-1	x	x	x
COc1ccc(C(=O)C2CCN(C(=O)Nc3ccccc3C)CC2)cc1	2	-4	2	101	93	1	x	x	x
CCCC[n+]1ccn(-c2nc3ccccc3nc2[N-]S(=O)(=O)c2ccc(Cl)cc2)c1	-6	-7	16	94	90	-12	x	x	x
COc1ccc(Cc2nnc(NC(=O)c3cccc(F)c3)s2)cc1OC	-10	-3	3	98	101	2	x	x	x
COc1ccc(C2CCCN2CC(O)COc2ccccc2C(C)C)cc1 (centres undefined)	-11	13	10	107	125	15	x	x	x
COc1cccc2cc(C(N)=O)/c(=N/NC(=O)COc3ccc(Cl)cc3)oc12	1	1	-7	143*	112	-13	103	-2	100
COc1ccc2[nH]c3c(C)c4ccncc4c(C)c3c2c1	33	53*	u	118	177*	76*	243*	88*	111
CCN(C(=O)CSc1nncn1-c1ccccc1)c1c(N)n(Cc2ccccc2)c(=O)[nH]c1=O	-6	-2	13	63*[inhibitor]	89	3	102	-3	103
CCOC(=O)c1c(N)sc2c1CCCC2	-14	-9	-1	52*[inhibitor]	64	14	101	0	100
O=C(CCc1ccccc1)NC(c1cccs1)c1cc(Cl)c2cccnc2c1O (centres undefined)	x	-3	x	101	71	x	x	x	x
O=C(Nc1ccccc1)c1ccc(CN2CCc3ccccc3C2)cc1	18	0	3	100	102	7	x	x	x
